According to ChEMBL document CHEMBL5506013, “Mitochondria-Selective Dicationic Small-Molecule Ligand Targeting G-Quadruplex Structures for Human Colorectal Cancer Therapy” (J Med Chem, 2024):
pIC50, pKd: −log10 of the molar value. Calls of active or inactive are those of the source. The rule behind the calls is not given here.

How the values were obtained:
[1] = Drug uptake in living human HCT-116 cells assessed as increase in fluorescent signal in subnuclear region at 4 uM incubated for 1 hrs by Hoechst33342 staining based analysis; assay type: ADME, cell-based; settings: hct-116, 1 h
HFF-1 = assay: (§1) Antiproliferative activity against human HFF-1 cells measured after 48 hrs by MTT assay; assay type: toxicity, cell-based; settings: hff-1, 48 h, time 48 hrs
How it was run: (§2)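 Cells exposed to the ligands for 48 h. Viability was read by MTT, and the IC50 was derived from the response.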

Quadruplex DNA [2] = assay: Binding affinity to mito 132 G4 DNA (unknown origin) at 5 uM by fluorescence titration based analysis; assay type: nucleic-acid assay
How it was run: (§3)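 Oligonucleotides were pre-annealed at 95 °C for 10 min, then cooled slowly. Ligand (5 uM) was mixed with 20 uM DNA in buffer. Emission was collected over 550–800 nm, and enhancement was taken at 650 nm as F/F0.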

Quadruplex DNA [3] = assay: Binding affinity to mito 29 G4 DNA (unknown origin) at 5 uM by fluorescence titration based analysis; assay type: nucleic-acid assay; how it was run: as §3
HCT-116 = assay: Antiproliferative activity against human HCT-116 cells measured after 48 hrs by MTT assay; assay type: functional, cell-based; settings: for pIC50: HCT-116, 48 h; how it was run: as §2
Quadruplex DNA [4] = assay: Binding affinity to mito 56 G4 DNA (unknown origin) at 5 uM by fluorescence titration based analysis; assay type: nucleic-acid assay; how it was run: as §3
[5] = Drug uptake in living human HCT-116 cells at 4 uM incubated for 1 hrs by Hoechst33342 staining based analysis; assay type: ADME, cell-based; settings: hct-116, 1 h
Quadruplex DNA [6] = assay: Binding affinity to mito 05-18 G4 DNA (unknown origin) at 5 uM by fluorescence titration based analysis; assay type: nucleic-acid assay; how it was run: as §3
Quadruplex DNA [7] = assay: Binding affinity to mito 81 G4 DNA (unknown origin) at 5 uM by fluorescence titration based analysis; assay type: nucleic-acid assay
How it was run: (§4)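 Fluorescence titration in buffer. Ligand at 5 uM mixed with 20 uM pre-annealed DNA (95 °C for 10 min, slow cooling). Emission collected at 550-800 nm and monitored at 650 nm. Result reported as fold enhancement F/F0 over ligand alone.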

Quadruplex DNA [8] = assay: Binding affinity to mito 05-15 G4 DNA (unknown origin) at 5 uM by fluorescence titration based analysis; assay type: nucleic-acid assay; how it was run: as §3
Quadruplex DNA [9] = assay: Binding affinity to mito 78 G4 DNA (unknown origin) at 5 uM by fluorescence titration based analysis; assay type: nucleic-acid assay; how it was run: as §4
BJ = assay: (§5) Antiproliferative activity against human BJ cells measured after 48 hrs by MTT assay; assay type: toxicity, cell-based; settings: bj, 48 h; how it was run: as §2
Quadruplex DNA [10] = assay: Binding affinity to mito 29 G4 DNA (unknown origin) assessed as dissociation constant measured upto 450 secs by surface plasmon resonance assay; assay type: nucleic-acid assay
How it was run: (§6)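 Surface plasmon resonance in buffer at 25 °C. Four G4-mtDNAs (Mito 78, Mito 55, Mito 29, Mito 0.5-16) and the hairpin HP19 served as substrates. Kd was derived from the sensorgrams.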

PANC-1 = assay: Antiproliferative activity against human PANC-1 cells measured after 48 hrs by MTT assay; assay type: functional, cell-based; settings: PANC-1, 48 h; how it was run: as §2
[11] = as §1; assay type: toxicity, cell-based; settings: HFF-1 cells; how it was run: as §2
LoVo = assay: Antiproliferative activity against human LoVo cells measured after 48 hrs by MTT assay; assay type: functional, cell-based; how it was run: as §2
Quadruplex DNA [12] = assay: Binding affinity to mito 0.5-16 G4 DNA (unknown origin) assessed as dissociation constant measured upto 450 secs by surface plasmon resonance assay; assay type: nucleic-acid assay; how it was run: as §6
HepG2 = assay: Antiproliferative activity against human HepG2 cells measured after 48 hrs by MTT assay; assay type: functional, cell-based; settings: HepG2, 48 h; how it was run: as §2
HeLa = assay: Antiproliferative activity against human HeLa cells measured after 48 hrs by MTT assay; assay type: functional, cell-based; how it was run: as §2
DNA = assay: Binding affinity to HP19 DNA (non-G4 DNA) (unknown origin) assessed as dissociation constant measured upto 450 secs by surface plasmon resonance assay; assay type: nucleic-acid assay; how it was run: as §6
Quadruplex DNA [13] = assay: Binding affinity to mito 55 G4 DNA (unknown origin) assessed as dissociation constant measured upto 450 secs by surface plasmon resonance assay; assay type: nucleic-acid assay; how it was run: as §6
MDA-MB-231 = assay: Antiproliferative activity against human MDA-MB-231 cells measured after 48 hrs by MTT assay; assay type: functional, cell-based; settings: MDA-MB-231, 48 h; how it was run: as §2
[14] = as §5; assay type: toxicity, cell-based; settings: BJ cells; how it was run: as §2
Quadruplex DNA [15] = assay: Binding affinity to mito 78 G4 DNA (unknown origin) assessed as dissociation constant measured upto 450 secs by surface plasmon resonance assay; assay type: nucleic-acid assay

CCCC[n+]1c(/C=C/c2ccc(N3CCCCC3)cc2)ccc2ccccc21.[I-]
Drug uptake [1]: Active | Activity (HFF-1): Toxic | Activity (Quadruplex DNA [2]): Active | Activity (Quadruplex DNA [3]): Active | Activity (HCT-116): inactive | Activity (Quadruplex DNA [4]): Active | Drug uptake [5]: Not Active | Activity (Quadruplex DNA [6]): Active | Activity (Quadruplex DNA [7]): Active | Activity (Quadruplex DNA [8]): Active | Activity (Quadruplex DNA [9]): Active | Activity (BJ): Toxic

C(=C\c1ccc2ccccc2[n+]1CCCCCCCC[n+]1c(/C=C/c2ccc(N3CCOCC3)cc2)ccc2ccccc21)/c1ccc(N2CCOCC2)cc1
pKd (Quadruplex DNA [10]): 6.62 | pIC50 (PANC-1): < 4.40 | IC50 at 48 h [11]: > 40 µM | pIC50 (HCT-116): 4.53 | pIC50 (LoVo): 4.45 | pKd (Quadruplex DNA [12]): 6.55 | pIC50 (HepG2): < 4.40 | pIC50 (HeLa): < 4.40 | pKd (DNA): 5.73 | pKd (Quadruplex DNA [13]): 6.33 | pIC50 (MDA-MB-231): < 4.40 | IC50 at 48 h [14]: > 40 µM | pKd (Quadruplex DNA [15]): 6.92

Cc1ccc(/C=C/c2ccc3ccccc3[n+]2CCCCCCCC[n+]2c(/C=C/c3ccc(C)cc3)ccc3ccccc32)cc1
pKd (Quadruplex DNA [10]): 6.14 | pIC50 (PANC-1): < 4.40 | IC50 at 48 h [11]: > 40 µM | pIC50 (HCT-116): 4.56 | pIC50 (LoVo): < 4.40 | pKd (Quadruplex DNA [12]): 5.93 | pIC50 (HepG2): < 4.40 | pIC50 (HeLa): < 4.40 | pKd (DNA): < 5.70 | pKd (Quadruplex DNA [13]): 6.04 | pIC50 (MDA-MB-231): < 4.40 | IC50 at 48 h [14]: > 40 µM | pKd (Quadruplex DNA [15]): 7.15

CN(C)c1ccc(/C=C/c2ccc3ccccc3[n+]2CCCCCCCC[n+]2c(/C=C/c3ccc(N(C)C)cc3)ccc3ccccc32)cc1
pKd (Quadruplex DNA [10]): 6.85 | pIC50 (PANC-1): < 4.40 | IC50 at 48 h [11]: 22.7 µM | pIC50 (HCT-116): 4.76 | pIC50 (LoVo): 4.81 | pKd (Quadruplex DNA [12]): 6.96 | pIC50 (HepG2): < 4.40 | pIC50 (HeLa): 4.53 | pKd (DNA): < 5.70 | pKd (Quadruplex DNA [13]): 6.89 | pIC50 (MDA-MB-231): < 4.40 | IC50 at 48 h [14]: > 40 µM | pKd (Quadruplex DNA [15]): 7.52

C[n+]1c(/C=C/c2ccc(N3CCCCC3)cc2)ccc2ccccc21.[I-]
Drug uptake [1]: Active | Activity (HFF-1): Toxic | Activity (Quadruplex DNA [2]): Active | Activity (Quadruplex DNA [3]): Active | Activity (HCT-116): inactive | Activity (Quadruplex DNA [4]): Active | Drug uptake [5]: Not Active | Activity (Quadruplex DNA [6]): Active | Activity (Quadruplex DNA [7]): Active | Activity (Quadruplex DNA [8]): Active | Activity (Quadruplex DNA [9]): Active | Activity (BJ): Toxic

C(=C\c1ccc2ccccc2[n+]1CCCCCCCC[n+]1c(/C=C/c2ccccc2)ccc2ccccc21)/c1ccccc1
pKd (Quadruplex DNA [10]): 6.30 | pIC50 (PANC-1): < 4.40 | IC50 at 48 h [11]: 28.3 µM | pIC50 (HCT-116): < 4.40 | pIC50 (LoVo): < 4.40 | pKd (Quadruplex DNA [12]): 5.99 | pIC50 (HepG2): < 4.40 | pIC50 (HeLa): < 4.40 | pKd (DNA): < 5.70 | pKd (Quadruplex DNA [13]): 6.24 | pIC50 (MDA-MB-231): < 4.40 | IC50 at 48 h [14]: > 40 µM | pKd (Quadruplex DNA [15]): 6.54

CSc1ccc(/C=C/c2ccc3ccccc3[n+]2CCCCCCCC[n+]2c(/C=C/c3ccc(SC)cc3)ccc3ccccc32)cc1
pKd (Quadruplex DNA [10]): 6.47 | pIC50 (PANC-1): < 4.40 | IC50 at 48 h [11]: 34.7 µM | pIC50 (HCT-116): 4.61 | pIC50 (LoVo): < 4.40 | pKd (Quadruplex DNA [12]): 6.82 | pIC50 (HepG2): < 4.40 | pIC50 (HeLa): < 4.40 | pKd (DNA): < 5.70 | pKd (Quadruplex DNA [13]): 6.34 | pIC50 (MDA-MB-231): < 4.40 | IC50 at 48 h [14]: > 40 µM | pKd (Quadruplex DNA [15]): 7.30

C(=C\c1ccc2ccccc2[n+]1CCCCCCCC[n+]1c(/C=C/c2c[nH]c3ccccc23)ccc2ccccc21)/c1c[nH]c2ccccc12
pKd (Quadruplex DNA [10]): 6.64 | pIC50 (PANC-1): < 4.40 | IC50 at 48 h [11]: > 40 µM | pIC50 (HCT-116): 4.70 | pIC50 (LoVo): < 4.40 | pKd (Quadruplex DNA [12]): 6.60 | pIC50 (HepG2): < 4.40 | pIC50 (HeLa): 4.63 | pKd (DNA): < 5.70 | pKd (Quadruplex DNA [13]): 6.21 | pIC50 (MDA-MB-231): < 4.40 | IC50 at 48 h [14]: > 40 µM | pKd (Quadruplex DNA [15]): 7.10

C(=C\c1ccc2ccccc2[n+]1CCCCCCCC[n+]1c(/C=C/c2ccc(N3CCCC3)cc2)ccc2ccccc21)/c1ccc(N2CCCC2)cc1
pKd (Quadruplex DNA [10]): 6.82 | pIC50 (PANC-1): 4.69 | IC50 at 48 h [11]: 31.1 µM | pIC50 (HCT-116): 5.27 | pIC50 (LoVo): 4.82 | pKd (Quadruplex DNA [12]): 6.39 | pIC50 (HepG2): < 4.40 | pIC50 (HeLa): 4.66 | pKd (DNA): < 5.70 | pKd (Quadruplex DNA [13]): 6.77 | pIC50 (MDA-MB-231): < 4.40 | IC50 at 48 h [14]: 31.4 µM | pKd (Quadruplex DNA [15]): 6.89

CCn1c2ccccc2c2cc(/C=C/c3ccc4ccccc4[n+]3CCCCCCCC[n+]3c(/C=C/c4ccc5c(c4)c4ccccc4n5CC)ccc4ccccc43)ccc21
pKd (Quadruplex DNA [10]): 6.68 | pIC50 (PANC-1): < 4.40 | IC50 at 48 h [11]: > 40 µM | pIC50 (HCT-116): 5.07 | pIC50 (LoVo): < 4.40 | pKd (Quadruplex DNA [12]): 6.02 | pIC50 (HepG2): 4.60 | pIC50 (HeLa): 4.49 | pKd (DNA): < 5.70 | pKd (Quadruplex DNA [13]): 6.28 | pIC50 (MDA-MB-231): < 4.40 | IC50 at 48 h [14]: > 40 µM | pKd (Quadruplex DNA [15]): 7.70

C(=C\c1ccc2ccccc2[n+]1CCCCCCCC[n+]1c(/C=C/c2cc3ccccc3[nH]2)ccc2ccccc21)/c1cc2ccccc2[nH]1
pKd (Quadruplex DNA [10]): 6.85 | pIC50 (PANC-1): < 4.40 | IC50 at 48 h [11]: > 40 µM | pIC50 (HCT-116): 5.10 | pIC50 (LoVo): < 4.40 | pKd (Quadruplex DNA [12]): < 5.70 | pIC50 (HepG2): 4.43 | pIC50 (HeLa): 4.46 | pKd (DNA): < 5.70 | pKd (Quadruplex DNA [13]): 6.66 | pIC50 (MDA-MB-231): < 4.40 | IC50 at 48 h [14]: > 40 µM | pKd (Quadruplex DNA [15]): 5.74
